Molecular target: Hemagglutinin (Influenza A virus (strain A/X-31 H3N2)) (UniProt P03438)
Assay: Inhibition of influenza A, strain X-31, induced hemagglutinination of chicken erythrocytes
Format: functional
Settings: Influenza A virus (A/X-31(H3N2))
How it was run: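 Binding affinities come from hemagglutination inhibition with adult chicken red blood cells. Each is reported as a relative affinity against methyl α-sialoside (Neu5Acα2Me), whose affinity is set at 1.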

Hemagglutinin (Influenza A virus (strain A/X-31 H3N2)), sequence (P03438 whole entry): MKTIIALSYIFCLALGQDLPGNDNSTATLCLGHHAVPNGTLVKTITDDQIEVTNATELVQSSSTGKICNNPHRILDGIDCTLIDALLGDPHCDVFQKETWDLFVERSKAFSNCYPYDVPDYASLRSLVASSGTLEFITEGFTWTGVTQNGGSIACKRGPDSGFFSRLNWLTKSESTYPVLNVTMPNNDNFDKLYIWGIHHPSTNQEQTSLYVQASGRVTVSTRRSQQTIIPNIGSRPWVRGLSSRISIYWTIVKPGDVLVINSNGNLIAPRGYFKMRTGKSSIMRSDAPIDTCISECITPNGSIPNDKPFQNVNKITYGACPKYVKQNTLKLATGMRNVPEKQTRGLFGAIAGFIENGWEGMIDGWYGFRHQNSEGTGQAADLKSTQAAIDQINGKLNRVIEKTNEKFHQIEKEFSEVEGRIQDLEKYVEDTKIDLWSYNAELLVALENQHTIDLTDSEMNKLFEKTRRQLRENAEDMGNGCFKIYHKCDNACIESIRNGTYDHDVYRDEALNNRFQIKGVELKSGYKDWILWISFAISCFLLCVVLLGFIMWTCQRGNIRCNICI

Molecule `CC(=O)NC1C(O)CC(OCCCCCCC(=O)NCc2ccccc2)(C(=O)O)OC1[C@H](O)[C@H](O)CO` (some centres undefined) has a Relative affinity of 16.
`CC(=O)NC1C(O)CC(OCCC(=O)NCc2cccc3ccccc23)(C(=O)O)OC1[C@H](O)[C@H](O)CO` (some centres undefined) gave a Relative affinity of 8.
With `CNC(=O)CCCCOC1(C(=O)O)CC(O)C(NC(C)=O)C([C@H](O)[C@H](O)CO)O1` (some centres undefined) the Relative affinity was 1.
Work on `CC(=O)NC1C(O)CC(OCCCCCCCCC(=O)NCc2ccccc2)(C(=O)O)OC1[C@H](O)[C@H](O)CO` (some centres undefined) yielded a Relative affinity of less than 8.
With `CC(=O)NC1C(O)CC(OCCCCC(=O)NNS(=O)(=O)c2cccc3c(N(C)C)cccc23)(C(=O)O)OC1[C@H](O)[C@H](O)CO` (some centres undefined) the Relative affinity was 4.
For `CC(=O)NC1C(O)CC(OCCCCC(=O)NCc2cc3ccccc3c3ccccc23)(C(=O)O)OC1[C@H](O)[C@H](O)CO` (some centres undefined), the Relative affinity was 32.
`CC(=O)NC1C(O)CC(OCCCCC(=O)NCc2cccc(C(=O)O)c2)(C(=O)O)OC1[C@H](O)[C@H](O)CO` (some centres undefined) showed a Relative affinity of 16.
In the case of `CC(=O)NC1C(O)CC(OCCCCC(=O)NCc2cccc3ccccc23)(C(=O)O)OC1[C@H](O)[C@H](O)CO` (some centres undefined), the Relative affinity is reported as 32.
`CC(=O)NC1C(O)CC(OCCCCC(=O)NCCNC(=O)OCc2ccccc2)(C(=O)O)OC1[C@H](O)[C@H](O)CO` (some centres undefined) was tested, and the Relative affinity was 4.
With `CC(=O)NC1C(O)CC(OCCCCC(=O)NCc2ccccc2)(C(=O)O)OC1[C@H](O)[C@H](O)CO` (some centres undefined) the Relative affinity was 8.
With `CC(=O)NC1C(O)CC(OCCCCCCCCC(=O)NCc2cccc3ccccc23)(C(=O)O)OC1[C@H](O)[C@H](O)CO` (some centres undefined) the Relative affinity was 16.
With `CC(=O)NC1C(O)CC(OCCCCCCC(=O)NCc2cccc3ccccc23)(C(=O)O)OC1[C@H](O)[C@H](O)CO` (some centres undefined) the Relative affinity was 64.
Work on `CC(=O)NC1C(O)CC(OCCCCC(=O)NCc2ccc3ncccc3c2)(C(=O)O)OC1[C@H](O)[C@H](O)CO` (some centres undefined) yielded a Relative affinity of 8.
Molecule `CC(=O)NC1C(O)CC(OCCCCCCC(=O)NCc2cc3ccccc3c3ccccc23)(C(=O)O)OC1[C@H](O)[C@H](O)CO` (some centres undefined) has a Relative affinity of 64.

Source: ChEMBL document CHEMBL1125780, “Monovalent sialosides that bind tightly to influenza A virus” (J Med Chem, 1991)
